Source: ChEMBL document CHEMBL2321868, “The discovery of novel potent trans-3,4-disubstituted pyrrolidine inhibitors of the human aspartic protease renin from in silico three-dimensional (3D) pharmacophore searches” (J Med Chem, 2013)
The source made the active and inactive calls. The rule behind the calls is not given here.

Tests used:
[1] = Plasma clearance in Sprague-Dawley rat at 2 mg/kg, iv by HPLC-MS analysis; type: ADME, organism-based; set-up: dose 2 mg/kg, route intravenous
How it was run: (§1)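 Cannulated, fed Sprague–Dawley rats were given 2 mg/kg intravenously and 6 mg/kg orally. Oral bioavailability came from the two routes. t1/2, plasma clearance and Vdss were estimated. Oral Cmax and AUC were taken over 0–24 h.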

[2] = test system: Rattus norvegicus; experiment: Antihypertensive activity in double transgenic rat overexpressing human renin and angiotensinogen assessed as reduction in mean arterial pressure at 6 to 30 mg/kg, po after 12 hrs; type: functional, organism-based; settings: Artery
How it was run: (§2)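 Double-transgenic rats overexpressing human renin and human angiotensinogen, with telemetry. Each received a single oral dose of 6 or 30 mg/kg. The read-out was mean arterial pressure, reported as the peak change from dosing.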

[3] = test system: Rattus norvegicus; experiment: Antihypertensive activity in po dosed double transgenic rat overexpressing human renin and human angiotensinogen assessed as reduction in mean arterial pressure; type: functional, organism-based; settings: Artery; how it was run: as §2
[4] = AUC (0 to 24 hrs) in jugular vein cannulated Sprague-Dawley rat at 6 mg/kg, po by HPLC-MS analysis; type: ADME, organism-based; set-up: time < 24 hr, dose 6 mg/kg, route oral; settings: plasma; how it was run: as §1
[5] = Cmax in jugular vein cannulated Sprague-Dawley rat at 6 mg/kg, po by HPLC-MS analysis; type: ADME, organism-based; set-up: dose 6 mg/kg, route oral; settings: in vivo; how it was run: as §1
[6] = Oral bioavailability in jugular vein cannulated Sprague-Dawley rat at 6 mg/kg by HPLC-MS analysis; type: ADME, organism-based; settings: in vivo; how it was run: as §1
[7] = Half life in jugular vein cannulated Sprague-Dawley rat at 2 mg/kg, iv by HPLC-MS analysis; type: ADME, organism-based; set-up: dose 2 mg/kg, route intravenous; settings: in vivo; how it was run: as §1
[8] = molecular target: Voltage-gated inwardly rectifying potassium channel KCNH2 (Homo sapiens, UniProt Q12809); experiment: Inhibition of human ERG by dofetilide binding assay
Chain of Voltage-gated inwardly rectifying potassium channel KCNH2 (Q12809 whole entry): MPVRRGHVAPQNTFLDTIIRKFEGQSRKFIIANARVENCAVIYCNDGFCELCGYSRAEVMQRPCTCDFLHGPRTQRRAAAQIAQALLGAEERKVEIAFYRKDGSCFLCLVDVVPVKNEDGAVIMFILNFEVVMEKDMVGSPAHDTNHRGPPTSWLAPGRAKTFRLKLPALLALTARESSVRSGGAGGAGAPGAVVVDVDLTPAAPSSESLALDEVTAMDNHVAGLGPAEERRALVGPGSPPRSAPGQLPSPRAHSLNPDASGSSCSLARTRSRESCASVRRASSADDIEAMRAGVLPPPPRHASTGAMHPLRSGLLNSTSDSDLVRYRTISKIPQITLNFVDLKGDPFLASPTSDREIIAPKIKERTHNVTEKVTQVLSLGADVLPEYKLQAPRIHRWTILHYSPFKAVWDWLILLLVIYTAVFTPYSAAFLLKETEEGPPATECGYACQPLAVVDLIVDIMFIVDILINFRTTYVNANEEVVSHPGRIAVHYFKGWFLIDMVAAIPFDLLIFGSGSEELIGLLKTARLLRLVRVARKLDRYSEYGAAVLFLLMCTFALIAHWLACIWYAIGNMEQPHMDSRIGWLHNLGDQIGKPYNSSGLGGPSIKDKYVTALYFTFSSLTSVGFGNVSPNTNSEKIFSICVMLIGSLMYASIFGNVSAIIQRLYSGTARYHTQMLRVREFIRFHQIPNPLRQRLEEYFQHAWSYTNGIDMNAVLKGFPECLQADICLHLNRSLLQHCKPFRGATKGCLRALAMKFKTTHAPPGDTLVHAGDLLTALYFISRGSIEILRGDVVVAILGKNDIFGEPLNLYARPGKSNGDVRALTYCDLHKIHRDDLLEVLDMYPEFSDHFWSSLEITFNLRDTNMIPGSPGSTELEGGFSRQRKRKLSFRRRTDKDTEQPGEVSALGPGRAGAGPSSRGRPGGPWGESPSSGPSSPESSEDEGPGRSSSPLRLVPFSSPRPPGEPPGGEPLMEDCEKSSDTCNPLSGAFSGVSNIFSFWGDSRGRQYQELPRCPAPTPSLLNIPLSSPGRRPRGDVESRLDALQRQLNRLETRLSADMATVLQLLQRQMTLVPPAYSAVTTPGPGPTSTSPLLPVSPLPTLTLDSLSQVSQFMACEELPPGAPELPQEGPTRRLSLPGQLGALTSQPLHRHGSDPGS
How it was run: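 hERG affinity from an in vitro dofetilide binding assay. The IC50 is the mean of two independent measurements.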

[9] = molecular target: 5-hydroxytryptamine receptor 2B (Homo sapiens, UniProt P41595); experiment: Inhibition of 5-HT2B (unknown origin)
Chain of 5-hydroxytryptamine receptor 2B (P41595 whole entry): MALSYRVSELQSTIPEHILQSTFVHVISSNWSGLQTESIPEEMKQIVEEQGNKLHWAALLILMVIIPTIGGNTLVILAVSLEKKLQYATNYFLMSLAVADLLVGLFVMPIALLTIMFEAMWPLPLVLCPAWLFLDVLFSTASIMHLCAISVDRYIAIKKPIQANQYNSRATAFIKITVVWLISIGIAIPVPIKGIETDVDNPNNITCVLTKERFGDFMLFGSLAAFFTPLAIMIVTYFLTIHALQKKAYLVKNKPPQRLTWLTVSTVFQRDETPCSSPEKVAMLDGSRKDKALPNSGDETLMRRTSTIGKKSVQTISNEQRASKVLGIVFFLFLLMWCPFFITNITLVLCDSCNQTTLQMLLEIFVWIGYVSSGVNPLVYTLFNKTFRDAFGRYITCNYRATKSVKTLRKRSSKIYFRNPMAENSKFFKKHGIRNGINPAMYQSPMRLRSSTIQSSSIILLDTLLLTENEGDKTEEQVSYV

[10] = molecular target: 5-hydroxytryptamine receptor 2A (Homo sapiens, UniProt P28223); experiment: Inhibition of 5-HT2A (unknown origin)
Chain of 5-hydroxytryptamine receptor 2A (P28223 whole entry): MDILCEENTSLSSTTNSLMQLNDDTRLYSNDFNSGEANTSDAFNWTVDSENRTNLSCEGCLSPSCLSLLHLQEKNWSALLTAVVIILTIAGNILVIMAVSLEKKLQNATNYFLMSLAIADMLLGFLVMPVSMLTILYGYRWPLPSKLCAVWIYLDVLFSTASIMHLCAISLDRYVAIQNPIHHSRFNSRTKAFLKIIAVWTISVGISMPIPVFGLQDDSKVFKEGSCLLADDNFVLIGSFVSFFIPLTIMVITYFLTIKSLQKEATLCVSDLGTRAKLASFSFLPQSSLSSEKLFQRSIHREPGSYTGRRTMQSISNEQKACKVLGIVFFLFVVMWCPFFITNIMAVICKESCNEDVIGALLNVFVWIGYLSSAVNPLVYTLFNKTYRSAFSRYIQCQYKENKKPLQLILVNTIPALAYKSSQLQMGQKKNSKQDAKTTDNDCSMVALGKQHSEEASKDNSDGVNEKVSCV

[11] = molecular target: T1, 5-hydroxytryptamine receptor 1A (Homo sapiens, UniProt P08908); experiment: Inhibition of 5-HT1A (unknown origin)
T1 sequence (P08908 whole entry): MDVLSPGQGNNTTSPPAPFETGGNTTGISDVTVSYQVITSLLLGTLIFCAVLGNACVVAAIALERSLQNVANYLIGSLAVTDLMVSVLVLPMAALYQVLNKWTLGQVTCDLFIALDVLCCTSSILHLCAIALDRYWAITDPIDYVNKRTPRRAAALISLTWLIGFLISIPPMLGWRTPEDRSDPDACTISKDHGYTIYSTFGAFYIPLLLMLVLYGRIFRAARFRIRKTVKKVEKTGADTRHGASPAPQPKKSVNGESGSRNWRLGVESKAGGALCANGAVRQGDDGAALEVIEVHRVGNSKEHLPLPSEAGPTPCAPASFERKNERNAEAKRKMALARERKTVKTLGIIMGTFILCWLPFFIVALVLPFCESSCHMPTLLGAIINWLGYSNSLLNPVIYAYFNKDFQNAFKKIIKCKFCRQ

[12] = molecular target: T2, Beta-secretase 2 (Homo sapiens, UniProt Q9Y5Z0); experiment: Inhibition of human recombinant BACE-2 expressed in baculovirus-infected insect sf9 cells using RE( EDANS)-EVNLDAEF-K(DABSYL)-R as substrate incubated for 1 hr prior to substrate addition measured after 1 hr by FRET-based enzymatic assay
T2 sequence (Q9Y5Z0 whole entry): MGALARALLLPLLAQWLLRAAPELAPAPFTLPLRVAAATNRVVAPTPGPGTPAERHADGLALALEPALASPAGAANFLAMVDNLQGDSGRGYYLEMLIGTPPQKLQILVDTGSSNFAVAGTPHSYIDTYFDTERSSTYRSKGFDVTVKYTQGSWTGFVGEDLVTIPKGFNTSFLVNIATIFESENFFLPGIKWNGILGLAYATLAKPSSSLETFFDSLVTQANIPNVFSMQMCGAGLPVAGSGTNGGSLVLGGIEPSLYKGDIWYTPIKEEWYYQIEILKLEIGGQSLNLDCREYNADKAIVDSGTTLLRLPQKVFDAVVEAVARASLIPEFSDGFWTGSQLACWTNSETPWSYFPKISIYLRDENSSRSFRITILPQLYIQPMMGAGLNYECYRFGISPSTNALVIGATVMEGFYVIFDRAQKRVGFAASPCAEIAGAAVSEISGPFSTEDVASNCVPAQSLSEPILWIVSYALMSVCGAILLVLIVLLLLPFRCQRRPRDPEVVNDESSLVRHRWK

[13] = molecular target: Beta-secretase 1 (Homo sapiens, UniProt P56817); experiment: Inhibition of human recombinant BACE-1 expressed in baculovirus-infected insect sf9 cells using RE( EDANS)-EVNLDAEF-K(DABSYL)-R as substrate incubated for 1 hr prior to substrate addition measured after 1 hr by FRET-based enzymatic assay
Chain of Beta-secretase 1 (P56817 whole entry): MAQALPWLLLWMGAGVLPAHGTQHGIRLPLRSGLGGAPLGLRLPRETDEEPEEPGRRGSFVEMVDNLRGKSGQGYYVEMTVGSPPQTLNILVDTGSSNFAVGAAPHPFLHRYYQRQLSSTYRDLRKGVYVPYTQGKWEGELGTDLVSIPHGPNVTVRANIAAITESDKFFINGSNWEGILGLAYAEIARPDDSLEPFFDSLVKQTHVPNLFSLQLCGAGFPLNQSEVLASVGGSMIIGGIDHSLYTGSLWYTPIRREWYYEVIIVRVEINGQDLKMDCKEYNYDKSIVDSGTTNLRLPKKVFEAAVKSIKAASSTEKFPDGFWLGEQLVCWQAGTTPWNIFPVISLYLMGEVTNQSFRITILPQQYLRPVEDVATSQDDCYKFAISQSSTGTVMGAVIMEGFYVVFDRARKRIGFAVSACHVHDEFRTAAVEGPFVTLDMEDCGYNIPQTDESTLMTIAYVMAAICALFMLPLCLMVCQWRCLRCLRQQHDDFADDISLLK

[14] = molecular target: T3, Renin (Homo sapiens, UniProt P00797); experiment: Inhibition of renin in human plasma using RE(EDANS)IHPFHLVIHTK(Dabcyl)R as substrate incubated for 1 hr prior to substrate addition measured after 2 hrs by FRET-based enzymatic assay
T3 sequence (P00797 whole entry): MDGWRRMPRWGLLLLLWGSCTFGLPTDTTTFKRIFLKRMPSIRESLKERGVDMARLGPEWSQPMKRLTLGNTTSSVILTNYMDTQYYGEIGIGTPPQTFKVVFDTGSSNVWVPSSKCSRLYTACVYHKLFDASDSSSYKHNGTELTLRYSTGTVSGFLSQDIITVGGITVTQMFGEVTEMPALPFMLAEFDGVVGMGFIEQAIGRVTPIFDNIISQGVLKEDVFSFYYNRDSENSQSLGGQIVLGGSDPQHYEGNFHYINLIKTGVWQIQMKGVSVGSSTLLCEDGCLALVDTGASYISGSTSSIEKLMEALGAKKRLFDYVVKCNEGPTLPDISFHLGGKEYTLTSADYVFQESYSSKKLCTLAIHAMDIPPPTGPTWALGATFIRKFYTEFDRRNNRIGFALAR
How it was run: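 Renin activity measured in the presence of human plasma by FRET cleavage of the quenched peptide substrate. IC50 is the half-maximal inhibition.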

[15] = Inhibition of human recombinant pepsin A expressed in Escherichia coli using Dabcyl-E-R-Nle-F-L-S-F-P-EDANS as substrate incubated for 1 hr prior to substrate addition measured after 1 hr by FRET-based enzymatic assay
[16] = molecular target: T3, Renin; experiment: Inhibition of human recombinant renin expressed in CHO cells using RE(EDANS)IHPFHLVIHTK(Dabcyl)R as substrate incubated for 1 hr prior to substrate addition measured after 2 hrs by FRET-based enzymatic assay
[17] = test system: Rattus norvegicus; experiment: Antihypertensive activity in double transgenic rat overexpressing human renin and human angiotensinogen assessed as reduction in mean arterial pressure at 6 mg/kg, po; type: functional, Artery; how it was run: as §2

- clearance [1]: 25 mL/min/kg
- AUC(0-t) at 24 h [4]: 4.81 µM·h
- Cmax [5]: 1310 nM
- bioavailability [6]: 53%
- half-life [7]: 2 h
- IC50 [9]: > 1 µM
- IC50 [10]: > 1 µM
- IC50 [11]: > 1 µM
- IC50 [12]: > 30 µM
- IC50 [13]: > 30 µM
- IC50 [14]: 0.3 µM
- IC50 [15]: > 30 µM
- IC50 [16]: 0.17 µM
SMILES: COCCCOc1cc(C(=O)N(C[C@@H]2CNC[C@H]2Cc2ccccc2)C(C)C)ccc1OC.Cl
- Activity [2]: Active
- Activity [3]: Dose-dependent effect
- IC50 [8]: 14.5 µM
- Activity [17]: 15 mmHg
